T/C data for six compounds are collected here from ChEMBL document CHEMBL1122593, “Phosphorus-nitrogen compounds. 24. Phosphoramide mustard carrier derivatives” (1984).

“And” between values parts separate entries of the source, which are not always exact repeats. Equal entries are not always repeated.

Assay [1] concerns L1210. The assay is described as follows: Antitumor activity against L1210 lymphoid leukemia and treated mean survival time per control mean survival time was determined at 500 mg/kg. It is filed as functional, Mus musculus. In a few lines:
(§1)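 Mice bearing L1210 lymphoid leukaemia, tested by NCI contractors. Compound given as a single injection 1 day after tumour cell inoculation. T/C% = (treated/control) × 100.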

The subject of assay [2] is L1210. The assay is described as follows: Antitumor activity against L1210 lymphoid leukemia and treated mean survival time per control mean survival time was determined at 300 mg/kg. The format is functional, Mus musculus. In a few lines: as §1
A further assay has as its system Mus musculus. The assay is described as follows: Antitumor activity against CD8F1 mammary tumor and treated mean survival time per control mean survival time was determined at 300 mg/kg. The format is functional. The essentials: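 Mice bearing CD8F1 mammary tumour, tested by NCI contractors. Compound given as a single injection starting 20 days after tumour cell inoculation. T/C% = (treated/control) × 100.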

For the next assay, the system named is P388. The assay is described as follows: Antitumor activity against P388 Lymphocytic leukemia and treated mean survival time per control mean survival time was determined at 200 mg/kg. It is filed as functional, Mus musculus. In a few lines: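 Mice bearing P388 lymphocytic leukaemia, tested by NCI contractors. Compound given as five consecutive injections beginning 1 day after tumour cell inoculation. T/C% = (treated/control) × 100.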

A short description of assay [3]: Antitumor activity against Lewis lung carcinomia and treated mean survival time per control mean survival time was determined at 400 mg/kg. It is filed as functional, Mus musculus. In a few lines:
(§2)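 Mice bearing Lewis lung carcinoma, tested by NCI contractors. Compound given as nine consecutive injections beginning 1 day after tumour cell inoculation. T/C% = (treated/control) × 100.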

A short description of assay [4]: Antitumor activity against Lewis lung carcinomia and treated mean survival time per control mean survival time was determined at 50 mg/kg. The format is functional, Mus musculus. In a few lines:
as §2

In the case of `CC/C(=C(/CC)c1ccc(OP(=O)(Cl)N(CCCl)CCCl)cc1)c1ccc(OP(=O)(Cl)N(CCCl)CCCl)cc1` (centres undefined), the T/C in the assay with L1210 [1] worked out at 100%.
Consider `CC/C(=C(/CC)c1ccc(OP(N)(=O)N(CCCl)CCCl)cc1)c1ccc(OP(N)(=O)N(CCCl)CCCl)cc1` (centres undefined), for which the T/C in the assay with L1210 [2] is 113%; in the assay with Mus musculus, 39%; in the assay on P388 (200 mg/kg), 100% and 104%.
Regarding `NP(=O)(Oc1cccc2c(OP(N)(=O)N(CCCl)CCCl)cccc12)N(CCCl)CCCl` (centres undefined), the T/C in the assay with L1210 [1] amounted to 95%.
Take `NP(=O)(Oc1c2occc2cc2ccc(=O)oc12)N(CCCl)CCCl` (centres undefined): the T/C with P388 came out at 114%.
`CC(C)N1C[C@@H](COc2cccc3ccccc23)O[P@@]1(=O)N(CCCl)CCCl` (racemic): in the assay with L1210 [1] (500 mg/kg), the T/C was 130% and 110% and 90%.
`CC(C)N1C[C@H](COc2cccc3ccccc23)O[P@@]1(=O)N(CCCl)CCCl` (racemic): the T/C is recorded as 90% in assay [3] and 95% in assay [4].

By T/C is commonly meant the ratio of treated to control.
